An excerpt weighted towards active compounds, which were near 1.1% of everything screened.
NR2E3 ag-1 – activates human NR2E3 receptor; Q9Y5X4; CHO-S Gal4-NCOR/VP16-NR2E3 two-hybrid, luciferase; inhibition of corepressor binding, % at 3.98 µM; 360,000 tested, 0.35% active;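 active means inhibition above the mean of all tested compounds plus 3 SD, cut at about 70% in these data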;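 further: 0% = DMSO with NR2E3 transfected cells and 100% = cells lacking NR2E3 construct; higher means lower luciferase signal from less NR2E3 corepressor binding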
MT1-MMP act inh – blocks activation of human MT1-MMP; P50281; HT1080 RFP-PRO-GFP cells, GFP/RFP ratio fluorescence, overnight; percent of plate control window, DMSO zero; GFP/RFP ratio change, % at 20 µM; 360,000 tested, 0.061% active;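 active means GFP/RFP ratio change of at least 30% with cell ATP level not reduced by more than half and red fluorescence within 50% of control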
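Read-out: GFP/RFP fluorescence ratio; Test system: RFP-PRO-GFP reporter HT1080 cells; Compound dosing: single-point 20 µM compound, 1% DMSO; Times: overnight compound exposure at 37 °C.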
NR2E3 ag-2 – agonists of human nuclear receptor NR2E3 | Q9Y5X4 | GST-NR2E3/biotin-RetCOR TR-FRET, 1536-well | inhibition of corepressor binding, % at 4.78 µM | 320,000 tested, 0.12% active | AID 2300;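 active means percent inhibition above the cutoff of mean plus 3 SD of all tested compounds, set per screening campaign, cut at about 20% in these data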;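 further: 0% = DMSO wells and 100% = biotin wells as full block of FRET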
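Material: NR2E3–RetCOR corepressor complex / Amount: 1.35 nM GST-NR2E3 / Medium: Tris pH 7.5 / Compound: single nominal compound dose of 4.8 µM / Incubation: 5 h at 4 °C / Technique: TR-FRET, Eu(K)-anti-GST donor, streptavidin-D2 acceptor, ex 340, em 617/671 nm / Read-out basis: percent loss of FRET ratio relative to control wells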
DAGLB inh – diacylglycerol lipase beta (human) inhibition | AID 504411 | inhibition, % at 5.17 µM | Q8NCG7 | 340,000 tested, 0.059% active | HEK293T DAGLB membrane lysate, EnzChek fluorogenic substrate; in the data active means inhibition above about 34%;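 further: 0% = enzyme with vehicle and 100% = wells lacking enzyme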
Target sequence (Q8NCG7 whole entry, looked up): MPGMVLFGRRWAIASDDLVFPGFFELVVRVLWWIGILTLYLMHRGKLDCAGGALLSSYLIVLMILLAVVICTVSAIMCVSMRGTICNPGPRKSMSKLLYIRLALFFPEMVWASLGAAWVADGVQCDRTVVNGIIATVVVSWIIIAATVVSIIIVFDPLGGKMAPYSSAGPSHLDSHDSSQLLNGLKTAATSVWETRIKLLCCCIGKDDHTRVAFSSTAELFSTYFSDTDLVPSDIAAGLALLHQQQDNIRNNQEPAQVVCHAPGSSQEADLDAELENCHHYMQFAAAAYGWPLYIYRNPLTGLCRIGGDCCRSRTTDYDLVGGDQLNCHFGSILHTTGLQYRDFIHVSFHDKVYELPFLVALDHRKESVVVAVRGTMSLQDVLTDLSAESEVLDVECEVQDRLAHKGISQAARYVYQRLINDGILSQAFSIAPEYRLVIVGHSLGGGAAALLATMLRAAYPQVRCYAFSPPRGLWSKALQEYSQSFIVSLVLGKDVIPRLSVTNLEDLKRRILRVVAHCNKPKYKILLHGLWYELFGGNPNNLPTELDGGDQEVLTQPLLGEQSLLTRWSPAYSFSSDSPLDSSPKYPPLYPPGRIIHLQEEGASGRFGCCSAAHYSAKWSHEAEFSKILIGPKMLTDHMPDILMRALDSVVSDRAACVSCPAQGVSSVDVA
Vif imaging – blocks HIV Vif function; inhibition, % at 7.49 µM; HEK293T cells, Vif self-association by quenched fluorescence, imaging, 24 h; AID 602346; 340,000 tested, 0.35% active; in the data active means inhibition above about 50%, passing the limit was not always enough
HCV core dimer – HCV core protein dimerization inhibition; TR-FRET GST/Flag-core106 dimerization, 1536-well; inhibition, % at 5 µM; 300,000 tested, 0.33% active; AID 1899;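 active means inhibition above the mean of all tested compounds plus 3 SD, set per screening campaign, cut at about 45% in these data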
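assay system = GST-tagged and Flag-tagged HCV core protein residues 1-106 | controls = unlabelled core106 and no-GST-core106 wells | incubation = compound-protein-antibody incubation 4 h at 22.5 °C | probe or stimulus = Eu donor and XL665 acceptor anti-tag antibodies | read-out = % inhibition based on acceptor/donor emission ratio | signal = TR-FRET 671 and 617 nm emission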
* hit, by the source's call; i = inactive; nt = no result shown.

SMILES	NR2E3 ag-1	MT1-MMP act inh	NR2E3 ag-2	DAGLB inh	Vif imaging	HCV core dimer
CCN1CCN(C(CNS(=O)(=O)c2ccc(C)cc2)c2cccnc2)CC1 (stereo unspecified)	0	-3	1	2	53*	0
O=C(Nc1ccc(F)cc1)c1ccc(S(=O)(=O)N2CCOCC2)o1	-21	4	-1	nt	53*	-1
COc1ccccc1/C=C/C=c1\sc2nc(=O)c(Cc3ccccc3)nn2c1=O	-20	10	4	12	1	61*
FC(F)(F)C(F)(F)c1nc2nc(Cl)c(Cl)nc2[nH]1	-8	-4	nt	5	16	nt
O=C(OCCc1ccccc1)c1cc(O)c(O)c(O)c1	-157	4	-2	13	51*	-22
COc1ccc(S(=O)(=O)N2CCOCC2)cc1OC	1	-1	-2	0	nt	-9
COC(=O)c1ccc(COc2ccc(C)cc2[N+](=O)[O-])o1	-13	2	-1	nt	-5	3
O=C(CSc1ccsc1[N+](=O)[O-])Nc1cc(F)ccc1F	13	-12	nt	-3	nt	nt
Cc1cc(C)c2sc(NNC(=O)c3ccc(S(=O)(=O)N4CCc5ccccc5C4)cc3)nc2c1	0	10	2	-21	-8	64*
COc1ccc(CNC(=O)C(C)N2CCN(S(=O)(=O)c3ccccc3F)CC2)cc1 (stereo unspecified)	12	6	5	-6	-14	nt
COc1ccccc1C1=NNC(=Nc2cccc(S(=O)(=O)N(C)C)c2)SC1	-27	-16	-1	-22	-7	-4
C[C@@H]1CN([C@@H](C)CO)C(=O)CCCn2nncc2CO[C@H]1CN(C)S(=O)(=O)c1cccs1	-13	-3	nt	1	5	nt
Cn1c(SCC(=O)NCc2cccs2)nnc1-c1ccncc1	-16	-1	-1	2	59*	-10
O=C(O)c1ccc(-c2nc(-c3cccc(C(F)(F)F)c3)cs2)cc1	-60	3	nt	-1	59*	nt
Cc1cc(C)cc(NC(=O)/C=C/c2ccc([N+](=O)[O-])s2)c1	-10	-39	2	3	96*	-4
N#CC1=C(N)Oc2c(ccc3ccccc23)C1c1ccsc1 (stereo unspecified)	-208	-6	-4	0	24	71*
NC(=O)CCn1ccc2ccccc21	4	-1	3	2	-5	5
N=c1c(S(=O)(=O)c2ccc(Br)cc2)cc2c(=O)n3ccccc3nc2n1Cc1ccccc1	-14	-9	0	0	4	9
C(=NNc1ccc2ccccc2n1)c1ccccn1	-80	-8	nt	nt	nt	nt
N#Cc1c(-c2ccccc2)nc(SCC(=O)Nc2ccc(OC(F)(F)Cl)cc2)[nH]c1=O	-19	1	13	8	nt	12
CC(C)(C)c1ccc(C(=O)NCCC(=O)Nc2cc(Cl)ccc2N2CCOCC2)cc1	-2	-1	5	-1	-1	nt
COc1ccc2c3c(n(C(=O)OC(C)(C)C)c2c1)C1CC=C(COC(C)=O)CN1CC3 (stereo unspecified)	nt	-8	nt	nt	nt	nt
O=C(NN1C(=O)/C(=C/C=C/c2ccco2)SC1=S)c1ccccc1O	-18	5	9	15	6	70*
O=C(Nc1ccccc1)C1=C[C@@H](C2CCCCC2)C[C@@H](OCCCCO)O1	10	5	-3	-4	69*	0
S=C(Nc1ccccc1)N1CCn2c(nc3ccccc32)C1	-2	1	0	0	58*	-5
SMILES	NR2E3 ag-1	MT1-MMP act inh	NR2E3 ag-2	DAGLB inh	Vif imaging	HCV core dimer
C#Cc1ccc([C@@H]2C=C(C(=O)NCc3ccccc3)O[C@H](OCCCCO)C2)cc1	-10	0	2	-1	-1	52*
Cc1ccc(NC(=O)CN2CCN(Cc3ccccc3)CC2)cc1F	23	3	2	0	26	4
CCOC(=O)C1CCN(S(=O)(=O)c2cccc(-c3cn4cc(C)ccc4n3)c2)CC1	8	1	2	-4	64*	15
O=C(COC(=O)CCOc1ccccc1)NCc1ccco1	4	-2	1	-3	1	62*
Cc1noc(/C=C/c2ccco2)c1S(=O)(=O)N1CCC(C(=O)N2CCc3ccccc3C2)CC1	-4	-26	-1	0	-15	48*
O=c1[nH]c(=S)[nH]c2c1C(c1ccc(F)cc1)OC(C1CCCCC1)C2 (stereo unspecified)	0	1	nt	nt	nt	nt
CCOC(=O)C1=C(C)NC(C)=C(C(=O)OC)C1c1cccc([N+](=O)[O-])c1 (stereo unspecified)	-23	1	4	1	135*	-9
O=[N+]([O-])c1ccc(CN2CC(N3CCC(Cc4ccccc4)CC3)CS2(=O)=O)cc1 (stereo unspecified)	8	2	nt	-2	-1	nt
Brc1cc(Br)c2nc(-c3cccs3)ccc2c1	-30	-8	5	-11	nt	48*
COC(=O)c1cccc(NC(=S)NCCC2=CCCCC2)c1	91*	1	4	2	55*	2
Cc1ccc(CNC(=O)COc2ccc(S(=O)(=O)N3CCOCC3)cc2)cc1	-3	2	0	-1	6	0
O=S(=O)(c1ccc2c(c1)C(=NO)c1cc(S(=O)(=O)N3CCCCC3)ccc1-2)N1CCCCC1	-4	-47	2	0	-37	48*
NC(c1csc(Nc2ccc(C(=O)c3ccccc3)cc2)n1)C1CCCCC1 (stereo unspecified)	19	-10	nt	nt	65*	nt
Cc1cccc(C(=O)NNC(=O)c2ccc(F)cc2)c1	-1	5	-4	-1	22	-9
O=S(=O)(Nc1ncccn1)c1ccc(NC(=S)N2CCN(Cc3ccc(F)cc3Cl)CC2)cc1	-14	-2	2	6	-3	15
O=c1cc(CSc2nnnn2-c2ccccc2)nc2scc(-c3ccccc3)n12	-11	-4	2	3	nt	60*
Cc1cc(NC(=O)C(C)Oc2ccccc2)no1 (stereo unspecified)	-14	1	-2	-1	13	-16
O=C1N[C@@H](Cc2ccccc2)COC(=O)[C@@H](Cc2ccc(F)cc2)C/C=C\C[C@@H]1CC(=O)N(CCO)Cc1ccccc1	-17	-2	nt	-1	-22	nt
COc1ccc(C2CC(c3cccs3)=NN2C(=O)CSc2nc(=O)n3ccc(C)cc3n2)cc1 (stereo unspecified)	-18	-5	-2	5	nt	48*
COC(=O)c1ccc(CSc2ncnc3c2sc2nc(N4CCOCC4)c4c(c23)CCCC4)o1	1	-4	-1	-10	22	66*

High-throughput results: PubChem BioAssay, several laboratories
